Measured values from different studies.
Compare with care: the assays were run in different laboratories.
Target: MAP kinase-interacting serine/threonine-protein kinase 1 (MKNK1, Homo sapiens, UniProt Q9BUB5)

CN(c1ncccc1CNc1nc(Nc2ccc3c(c2)CC(=O)N3)ncc1C(F)(F)F)S(C)(=O)=O  inhibition (enzyme activity; inhibitor; 1 µM): 3.8%
O=C(Nc1cnn(-c2csc(C(=O)NC3COC3)c2)c1)Nc1ccccc1Cl  remaining activity (enzyme activity; inhibitor; 5 µM): 94.3%
FC(F)(F)Oc1cccc(-c2cnc3ccc(-c4ccncc4)nn23)c1  activity vs control (enzyme activity; inhibitor; radiometric; 1 µM): 75%
N#CCCc1ccc2c(c1)-c1[nH]c3ccc([N+](=O)[O-])cc3c1CC(=O)N2  remaining signal (cell-free assay; 0.5 µM): 66.7%
O=C(O)[C@H]1[C@H](Cn2nnc3ccccc3c2=O)CC[C@@H]1C(=O)c1ccc(OCCC2CCOCC2)cc1  remaining binding (cell-free assay; competition with immobilised ligand; 1 µM): 96%
CC[C@H](CO)Nc1nc(NCc2ccccc2)c2ncn(C(C)C)c2n1  remaining signal (cell-free assay; 0.5 µM): 96.4%
Oc1cccc(-c2nc(N3CCOCC3)c3oc4ncccc4c3n2)c1  remaining activity (enzyme activity; inhibitor; 10 µM): 97%
Cc1nc(C2CCN(C(=O)c3ccc(OC(F)(F)F)cc3N)CC2)c2ncc(N3CCN(C)CC3)cc2n1  remaining binding (cell-free assay; competition with immobilised ligand; 1 µM): 100%
COc1cc(Nc2cnc(C#N)c(O[C@H](C)CN(C)C)n2)ncc1-c1cnn(C)c1  remaining activity (enzyme activity; inhibitor; radiometric; 10 µM): 90%
FC(F)c1nc2ccccc2n1-c1nc(N2CCOCC2)nc(N2CCOCC2)n1  remaining activity (enzyme activity; inhibitor; 10 µM): 96%
CC(C)(C)C(=O)c1sc(NC2CCCCC2)nc1N  remaining activity (enzyme activity; inhibitor; 10 µM): 105%
CS(=O)(=O)Nc1cccc(-c2csc(NC(=O)CSc3nc4nccnc4c(=O)n3CCc3ccccc3)n2)c1  inhibition (enzyme activity; inhibitor; 10 µM): -14%
Cn1nc(C(=O)NCc2ccc(C(=O)O)cc2)cc1-c1ccc2[nH]ccc2c1  remaining binding (cell-free assay; competition with immobilised ligand; 0.1 µM): 100%
O=C1Nc2ccc(Cl)cc2C1=Cc1cc(Cl)c(O)c(Cl)c1  remaining signal (cell-free assay; 0.5 µM): 103%
CNC(=O)c1ccc(Nc2ncc(C(F)(F)F)c(NCc3nccnc3N(C)S(C)(=O)=O)n2)cc1  remaining binding (cell-free assay; competition with immobilised ligand; 0.1 µM): 83%
COc1cc2ncnc(Nc3ccc(Oc4ccccc4)c(C)c3C)c2cc1OC  inhibition (enzyme activity; inhibitor; 1 µM): -6%
FC(F)(F)c1ccc2c(c1)nc(-c1cccnc1)n2C1CC1  remaining binding (cell-free assay; competition with immobilised ligand; 1 µM): 100%
CC(C)(C)c1nc2c(s1)c1nc(N)ncc1c1ccc(NS(=O)(=O)c3c(F)cccc3F)c(F)c12  remaining activity (enzyme activity; inhibitor; radiometric; 1 µM): 117%
CCS(=O)(=O)c1cc2cc(C[C@](O)(CC(C)(C)c3ccc(F)cc3C(N)=O)C(F)(F)F)[nH]c2cn1  remaining binding (cell-free assay; competition with immobilised ligand; 1 µM): 97%
Nc1nc(NC2CCCCC2)sc1C(=O)c1ccccc1  remaining activity (enzyme activity; inhibitor; 10 µM): 105%
O=C(Nc1cnn(-c2csc(C(=O)NC3COC3)c2)c1)Nc1c(F)cccc1Cl  remaining activity (enzyme activity; inhibitor; 5 µM): 103%
CCC(=O)N[C@@H]1CC[C@H](C(=O)N(C)c2ccc(-c3nc4ccccc4o3)cc2)C1  remaining binding (cell-free assay; competition with immobilised ligand; 1 µM): 95%
